Data set [1] deals with Medicago sativa. In words: Post-emergence herbicidal activity against Medicago sativa (alfalfa) at 1500 g/ha applied through spraying after first true leaf expanded. Format: functional. The essentials: (§1)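 Seeds sown in 6 cm diameter plastic boxes containing artificial mixed soil. Amaranthus retroflexus seed was reproduced outdoors and stored at room temperature. Alfalfa and rape seed came from a crop institute.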

Data set [2] relates to Amaranthus retroflexus. As to the kind of experiment: Post-emergence herbicidal activity against Amaranthus retroflexus at 300 g/ha applied through spraying after first true leaf expanded. It is filed as functional. The method in brief:
as §1

Data set [3] has as its system Medicago sativa. As to the kind of experiment: Post-emergence herbicidal activity against Medicago sativa (alfalfa) at 300 g/ha applied through spraying after first true leaf expanded. Format: functional. The method in brief:
as §1

Data set [4] concerns Amaranthus retroflexus. As to the kind of experiment: Post-emergence herbicidal activity against Amaranthus retroflexus at 1.5 kg/ha applied through spraying after first true leaf expanded. Format: functional. The essentials: as §1
Data set [5] has as its system Medicago sativa. As to the kind of experiment: Herbicidal activity against Medicago sativa (alfalfa). Format: functional.
In data set [6] the test system is Medicago sativa. As to the kind of experiment: Herbicidal activity against Medicago sativa (alfalfa) at 150 g/ha. It is filed as functional.
The subject of data set [7] is Medicago sativa. As to the kind of experiment: Post-emergence herbicidal activity against Medicago sativa (alfalfa) at 75 g/ha applied through spraying after first true leaf expanded. Format: functional. The essentials:
as §1

The test system of data set [8] is Amaranthus retroflexus. In words: Post-emergence herbicidal activity against Amaranthus retroflexus at 75 g/ha applied through spraying after first true leaf expanded. It is filed as functional. The essentials:
as §1

Data set [9] deals with Medicago sativa. As to the kind of experiment: Herbicidal activity against Medicago sativa (alfalfa) at 18.75 g/ha. Format: functional.
The test system of data set [10] is Brassica napus. In words: Post-emergence herbicidal activity against Brassica napus (oilseed rape) at 1500 g/ha applied through spraying after first true leaf expanded. Format: functional. The essentials: as §1
Data set [11] has as its system Brassica napus. As to the kind of experiment: Post-emergence herbicidal activity against Brassica napus (oilseed rape) at 75 g/ha applied through spraying after first true leaf expanded. Format: functional. The essentials:
as §1

Data set [12] deals with Medicago sativa. As to the kind of experiment: Herbicidal activity against Medicago sativa (alfalfa) at 37.50 g/ha. It is filed as functional.
In data set [13] the test system is Medicago sativa. As to the kind of experiment: Post-emergence herbicidal activity against Medicago sativa (alfalfa) at 1.5 kg/ha applied through spraying after first true leaf expanded. Format: functional. The method in brief: as §1
Data set [14] deals with Amaranthus retroflexus. In words: Post-emergence herbicidal activity against Amaranthus retroflexus at 1500 g/ha applied through spraying after first true leaf expanded. It is filed as functional. The essentials:
as §1

The test system of data set [15] is Medicago sativa. In words: Herbicidal activity against Medicago sativa (alfalfa) at 75 g/ha. Format: functional.
Data set [16] concerns Brassica napus. As to the kind of experiment: Post-emergence herbicidal activity against Brassica napus (oilseed rape) at 1.5 kg/ha applied through spraying after first true leaf expanded. Format: functional. The essentials:
as §1

The test system of data set [17] is Brassica napus. As to the kind of experiment: Post-emergence herbicidal activity against Brassica napus (oilseed rape) at 300 g/ha applied through spraying after first true leaf expanded. Format: functional. The essentials:
as §1

In another data set the test system is Zea mays. In words: Phytotoxicity against Zea mays (maize) at 750 g/ha. It is filed as organism-based. Particulars: in vivo.
In data set [18] the test system is Brassica napus. As to the kind of experiment: Pre-emergence herbicidal activity against Brassica napus (oilseed rape) at 1.5 kg/ha applied through spraying immediately after seed plantings. Format: functional. The method in brief:
as §1

Data set [19] concerns Medicago sativa. In words: Pre-emergence herbicidal activity against Medicago sativa (alfalfa) at 1.5 kg/ha applied through spraying immediately after seed plantings. It is filed as functional. The essentials: as §1
Data set [20] has as its system Amaranthus retroflexus. In words: Pre-emergence herbicidal activity against Amaranthus retroflexus at 1.5 kg/ha applied through spraying immediately after seed plantings. Format: functional. The essentials: as §1

Take `CCOCCOC(=O)/C(C#N)=C(/NCc1ccc(Cl)nc1)SC`: the Activity with Medicago sativa [1] is given as 76.2%; in the data set on Amaranthus retroflexus [2], 96.2%; with Medicago sativa [3], 57.5%; with Amaranthus retroflexus [4], 100%; in the data set with Medicago sativa [6], 98.1%; in the data set on Medicago sativa [7] it was 36.3%. Also, the Activity with Amaranthus retroflexus [8] was 52.3%; in the data set with Medicago sativa [9] it was 80.6%; with Brassica napus [10] it was 100%; with Brassica napus [11], 36.8%; in the data set with Medicago sativa [12] it was 88.9%; with Medicago sativa [13], 75%. Moreover, the Activity is reported as 100% in the data set with Amaranthus retroflexus [14]; 95.3% with Medicago sativa [15]; 80.6% in the data set with Brassica napus [16]; 100% in the data set with Brassica napus [17]; “Non-toxic” with Zea mays. Moreover, the ED50 in the data set on Medicago sativa [5] is reported as 4.35 g/ha. This compound had an ED90 in the data set with Medicago sativa [5] of 39.3 g/ha.

In turn, `CCOCCOC(=O)/C(C#N)=C(/NCc1ccc(Cl)cc1)SC` returned an ED50 in the data set with Medicago sativa [5] of 8.85 g/ha. Further, the ED90 in the data set on Medicago sativa [5] was determined as 193.95 g/ha. Besides, the Activity was found to be 87% with Medicago sativa [6], 59.3% in the data set on Medicago sativa [9], 76.9% in the data set on Medicago sativa [12] and 80.6% in the data set with Medicago sativa [15].

`CCOCCOC(=O)/C(C#N)=C(/C)NCc1ccc(Cl)nc1`: the Activity is recorded as 100% in the data set on Medicago sativa [1]; 100% in the data set on Brassica napus [18]; 100% in the data set with Amaranthus retroflexus [4]; 0% in the data set with Medicago sativa [7]; 18.3% in the data set with Amaranthus retroflexus [8]; 66.4% in the data set on Medicago sativa [19]. The Activity in the data set on Brassica napus [10] was found to be 100%; in the data set on Amaranthus retroflexus [20] it was 93%; with Brassica napus [11] it was 14.6%; with Medicago sativa [13], 100%; in the data set on Amaranthus retroflexus [14], 100%; with Brassica napus [16], 100%. In addition, the Activity result in the data set on Zea mays is “Non-toxic”.

For the compound `CCOCCOC(=O)/C(C#N)=C(/CC)NCc1ccc(Cl)nc1`, the Activity is reported as 83.7% with Medicago sativa [1]; 100% in the data set on Amaranthus retroflexus [2]; 75% in the data set with Brassica napus [18]; 62.8% in the data set on Medicago sativa [3]; 100% in the data set on Amaranthus retroflexus [4]; 45.3% with Medicago sativa [7]. Moreover, the Activity is listed as 88.4% in the data set with Amaranthus retroflexus [8]; 71.4% in the data set on Medicago sativa [19]; 100% in the data set with Brassica napus [10]; 71.4% in the data set with Amaranthus retroflexus [20]; 94.1% in the data set with Brassica napus [11]; 83.7% in the data set with Medicago sativa [13]. Moreover, the Activity is recorded as 100% in the data set on Amaranthus retroflexus [14], 100% with Brassica napus [16], 98.4% with Brassica napus [17] and “Non-toxic” in the data set with Zea mays.

Take `CCOCCOC(=O)/C(C#N)=C(\NCc1ccc(Cl)nc1)C(C)C`: the Activity with Medicago sativa [1] worked out at 75.6%; with Amaranthus retroflexus [2], 93%; in the data set on Brassica napus [18], 95.5%; in the data set on Medicago sativa [3], 45.3%; in the data set on Amaranthus retroflexus [4], 93.9%; with Medicago sativa [7] it was 14%. Further, the Activity with Amaranthus retroflexus [8] worked out at 72.1%; in the data set with Medicago sativa [19], 23%; in the data set with Brassica napus [10], 100%; in the data set on Amaranthus retroflexus [20], 97.8%; in the data set on Brassica napus [11] it was 89.4%; with Medicago sativa [13], 65.9%. Moreover, the Activity with Amaranthus retroflexus [14] is listed as 100%; in the data set with Brassica napus [16], 100%; with Brassica napus [17] it was 100%; in the data set with Zea mays, “Non-toxic”.

Turning to `CCCOc1ccc(CN/C(SC)=C(\C#N)C(=O)OCCOCC)cn1`, the Activity in the data set with Brassica napus [18] stood at 16.3%; in the data set with Amaranthus retroflexus [4], 93.8%; in the data set with Medicago sativa [19] it was 0%; in the data set with Amaranthus retroflexus [20] it was 0%; in the data set with Medicago sativa [13], 0%; in the data set on Brassica napus [16], 96.8%. For the same compound, the Activity result with Zea mays is “Non-toxic”.

For `CCOCCOC(=O)/C(C#N)=C(/NCc1ccc(OCC)nc1)SC`, the Activity is given as 22% with Brassica napus [18]; 100% in the data set on Amaranthus retroflexus [4]; 0% in the data set on Medicago sativa [19]; 37.5% in the data set on Amaranthus retroflexus [20]; 91.5% in the data set on Medicago sativa [13]; 100% with Brassica napus [16]. The Activity result in the data set with Zea mays is reported as “Non-toxic”.

As to `CCOCCOC(=O)/C(C#N)=C(/NCc1ccc(OC)nc1)SC`, the Activity with Brassica napus [18] was 68.3%; with Amaranthus retroflexus [4], 100%; with Medicago sativa [19] it was 36.4%; with Amaranthus retroflexus [20], 56.3%; with Medicago sativa [13], 80.9%; with Brassica napus [16], 100%. Moreover, the Activity result with Zea mays was “Non-toxic”.

With `COC(=O)COC(=O)/C(C#N)=C(/NCc1ccc(Cl)nc1)SC`, the Activity was 0% in the data set with Brassica napus [18]; 0% in the data set with Amaranthus retroflexus [4]; 0% in the data set with Medicago sativa [19]; 0% with Amaranthus retroflexus [20]; 4.8% in the data set with Medicago sativa [13]; 0% with Brassica napus [16]. The Activity result in the data set on Zea mays is “Non-toxic”.

`CS/C(NCc1ccc(Cl)nc1)=C(/C#N)C(=O)N1CCOCC1`: the Activity with Medicago sativa [1] is reported as 75%; with Amaranthus retroflexus [2] it was 25%; in the data set on Brassica napus [18] it was 0%; with Medicago sativa [3], 9.7%; in the data set with Amaranthus retroflexus [4], 100%; in the data set on Medicago sativa [7] it was 0%. In addition, the Activity in the data set on Amaranthus retroflexus [8] is 0%; in the data set with Medicago sativa [19], 0%; with Brassica napus [10] it was 99.4%; in the data set on Amaranthus retroflexus [20] it was 0%; with Brassica napus [11] it was 0%; in the data set with Medicago sativa [13], 75%. The Activity in the data set on Amaranthus retroflexus [14] is 100%; with Brassica napus [16], 99.4%; with Brassica napus [17], 0%; with Zea mays, “Non-toxic”.

With `CS/C(NCc1ccc(Cl)nc1)=C(/C#N)C(=O)OCC1CCCO1` (stereo not drawn), the Activity in the data set with Medicago sativa [1] was 64%; in the data set with Amaranthus retroflexus [2], 88.4%; in the data set with Brassica napus [18], 54.2%; with Medicago sativa [3], 52.3%; in the data set with Amaranthus retroflexus [4], 98.8%; in the data set with Medicago sativa [7], 41.9%. Further, the Activity in the data set with Amaranthus retroflexus [8] is on record as 79.1%; in the data set on Medicago sativa [19] it was 16.7%; with Brassica napus [10], 100%; with Amaranthus retroflexus [20] it was 14.3%; in the data set on Brassica napus [11], 94.7%; in the data set on Medicago sativa [13] it was 64%. Besides, the Activity in the data set with Amaranthus retroflexus [14] is listed as 98.8%; in the data set on Brassica napus [16] it was 100%; in the data set with Brassica napus [17] it was 97.3%; in the data set with Zea mays, “Non-toxic”.

On to `C=CCOC(=O)/C(C#N)=C(/NCc1ccc(Cl)nc1)SCC`, for which the Activity was found to be 0% in the data set with Brassica napus [18]; 100% in the data set on Amaranthus retroflexus [4]; 0% in the data set with Medicago sativa [19]; 0% with Amaranthus retroflexus [20]; 98.8% in the data set with Medicago sativa [13]; 100% in the data set with Brassica napus [16]. Further, the Activity result in the data set on Zea mays is given as “Non-toxic”.

For `C=CCOC(=O)/C(C#N)=C(/NCc1ccc(Cl)nc1)SC`, the Activity was determined as 100% in the data set with Medicago sativa [1]; 61.6% with Amaranthus retroflexus [2]; 0% in the data set on Brassica napus [18]; 56.1% with Medicago sativa [3]; 100% in the data set with Amaranthus retroflexus [4]; 15.9% in the data set with Medicago sativa [7]. In addition, the Activity in the data set on Amaranthus retroflexus [8] was found to be 22.2%; with Medicago sativa [19], 0%; in the data set with Brassica napus [10], 91.7%; with Amaranthus retroflexus [20], 0%; in the data set with Brassica napus [11] it was 33.3%; with Medicago sativa [13] it was 100%. The Activity with Amaranthus retroflexus [14] is 100%; with Brassica napus [16] it was 91.7%; in the data set with Brassica napus [17], 82.7%; in the data set with Zea mays it was “Non-toxic”.

These data come from ChEMBL document CHEMBL3046628, “Synthesis and herbicidal activity of 2-cyano-3-substituted-pyridinemethylaminoacrylates” (J Agric Food Chem, 2003).
